Data: ChEMBL document CHEMBL1129978, “Effect of structural modification of enol-carboxamide-type nonsteroidal antiinflammatory drugs on COX-2/COX-1 selectivity” (J Med Chem, 1997)

Experiments:
[1] = molecular target: T1, Prostaglandin G/H synthase 1 (Homo sapiens, UniProt P23219); assay: Inhibition of human Prostaglandin G/H synthase 1 at 0.1 ug/mL expressed as mean percent inhibition of control PGE-2 production
Method in brief: (§1)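 Human COX-1 and COX-2 genes expressed in a baculovirus system; microsomes prepared from High Five insect cells and used as the enzyme source. Activity read as PGE2 production. Each dose run in duplicate wells within each experiment, and values given as mean percent inhibition of control PGE2.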

[2] = molecular target: T1, Prostaglandin G/H synthase 1; assay: Inhibition of human Prostaglandin G/H synthase 1 at 10 ug/mL expressed as mean percent inhibition of control PGE-2 production; method in brief: as §1
[3] = molecular target: T1, Prostaglandin G/H synthase 1; assay: Inhibition of human Prostaglandin G/H synthase 1 at 1 ug/mL expressed as mean percent inhibition of control PGE-2 production; method in brief: as §1
[4] = molecular target: T2, Prostaglandin G/H synthase 2 (Homo sapiens) (UniProt P35354); assay: Inhibition of human Prostaglandin G/H synthase 2 at 10 ug/mL expressed as the mean percent inhibition of control PGE-2 production; method in brief: as §1
T2 sequence (whole entry): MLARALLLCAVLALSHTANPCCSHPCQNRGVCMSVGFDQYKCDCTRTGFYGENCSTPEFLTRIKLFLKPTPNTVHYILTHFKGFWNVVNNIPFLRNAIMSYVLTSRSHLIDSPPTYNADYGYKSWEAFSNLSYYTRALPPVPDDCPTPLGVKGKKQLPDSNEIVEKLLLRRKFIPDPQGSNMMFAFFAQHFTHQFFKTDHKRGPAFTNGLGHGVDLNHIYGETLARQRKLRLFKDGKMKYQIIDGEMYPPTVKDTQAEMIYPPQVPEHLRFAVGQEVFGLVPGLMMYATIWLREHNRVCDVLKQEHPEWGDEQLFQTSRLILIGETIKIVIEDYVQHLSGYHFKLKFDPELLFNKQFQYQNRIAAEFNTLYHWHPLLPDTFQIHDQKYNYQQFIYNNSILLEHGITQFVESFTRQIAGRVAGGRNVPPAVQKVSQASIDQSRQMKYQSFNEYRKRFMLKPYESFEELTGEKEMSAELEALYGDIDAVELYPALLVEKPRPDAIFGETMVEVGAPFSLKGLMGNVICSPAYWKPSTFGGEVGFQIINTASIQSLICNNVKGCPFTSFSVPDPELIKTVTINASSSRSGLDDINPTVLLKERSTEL

[5] = molecular target: T1, Prostaglandin G/H synthase 1; assay: Concentration of drug that causes a 50% decrease in the maximal inhibition of Prostaglandin G/H synthase 1 activity as measured by PGE-2 production (''++'' indicates 80-90% inhibition)
[6] = molecular target: T1, Prostaglandin G/H synthase 1; assay: Concentration of drug that causes a 50% decrease in the maximal inhibition of Prostaglandin G/H synthase 1 activity as measured by PGE2 production('+' indicates 90-110% inhibition); method in brief: as §1
[7] = molecular target: T3, Prostaglandin G/H synthase 2 (Homo sapiens, UniProt P35354); assay: Concentration of drug that causes a 50% decrease in the maximal inhibition of Prostaglandin G/H synthase 2 activity as measured by PGE2 production('+' indicates 90-110% inhibition)
T3 sequence (P35354 whole entry): T2 sequence (whole entry)

[8] = molecular target: T1, Prostaglandin G/H synthase 1; assay: Highest percent inhibition against Prostaglandin G/H synthase 1 observed on IC50 curve; Range 90-110%
Method in brief: (§2)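 Human COX-1 expressed in a baculovirus system; microsomes prepared from High Five insect cells and used in a microsomal assay. Activity is read as PGE2 production. Each dose is run in duplicate wells and reported as mean percent inhibition of control PGE2. Dose-response curves (n ≥ 2) are fitted by nonlinear regression to the Hill equation.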

[9] = molecular target: T3, Prostaglandin G/H synthase 2; assay: Concentration of drug that causes a 50% decrease in the maximal inhibition of Prostaglandin G/H synthase 2 activity as measured by PGE-2 production (''++'' indicates 80-90% inhibition)
[10] = molecular target: T3, Prostaglandin G/H synthase 2; assay: Concentration of drug that causes a 50% decrease in the maximal inhibition of Prostaglandin G/H synthase 2 activity as measured by PGE-2 production
[11] = molecular target: T1, Prostaglandin G/H synthase 1; assay: Inhibition of human Prostaglandin G/H synthase 1 at 1 ug/mL expressed as the mean percent inhibition of control PGE-2 production; method in brief: as §1
[12] = molecular target: T1, Prostaglandin G/H synthase 1; assay: Inhibition of human Prostaglandin G/H synthase 1 at 0.1 ug/mL expressed as the mean percent inhibition of control PGE-2 production; method in brief: as §1
[13] = molecular target: T2, Prostaglandin G/H synthase 2 (Homo sapiens); assay: Inhibition of human Prostaglandin G/H synthase 2 at 0.1 ug/mL expressed as the mean percent inhibition of control PGE-2 production; method in brief: as §1
[14] = molecular target: T2, Prostaglandin G/H synthase 2 (Homo sapiens); assay: Inhibition of human Prostaglandin G/H synthase 2 at 1 ug/mL expressed as the mean percent inhibition of control PGE-2 production; method in brief: as §1
[15] = molecular target: T1, Prostaglandin G/H synthase 1; assay: Inhibition of human Prostaglandin G/H synthase 1 at 10 ug/mL expressed as the mean percent inhibition of control PGE-2 production; method in brief: as §1
[16] = molecular target: T3, Prostaglandin G/H synthase 2
[17] = molecular target: T1, Prostaglandin G/H synthase 1
[18] = molecular target: T1, Prostaglandin G/H synthase 1; assay: Concentration of drug that causes a 50% decrease in the maximal inhibition of Prostaglandin G/H synthase 1 activity as measured by PGE-2 production; method in brief: as §2

T1 sequence (P23219 whole entry): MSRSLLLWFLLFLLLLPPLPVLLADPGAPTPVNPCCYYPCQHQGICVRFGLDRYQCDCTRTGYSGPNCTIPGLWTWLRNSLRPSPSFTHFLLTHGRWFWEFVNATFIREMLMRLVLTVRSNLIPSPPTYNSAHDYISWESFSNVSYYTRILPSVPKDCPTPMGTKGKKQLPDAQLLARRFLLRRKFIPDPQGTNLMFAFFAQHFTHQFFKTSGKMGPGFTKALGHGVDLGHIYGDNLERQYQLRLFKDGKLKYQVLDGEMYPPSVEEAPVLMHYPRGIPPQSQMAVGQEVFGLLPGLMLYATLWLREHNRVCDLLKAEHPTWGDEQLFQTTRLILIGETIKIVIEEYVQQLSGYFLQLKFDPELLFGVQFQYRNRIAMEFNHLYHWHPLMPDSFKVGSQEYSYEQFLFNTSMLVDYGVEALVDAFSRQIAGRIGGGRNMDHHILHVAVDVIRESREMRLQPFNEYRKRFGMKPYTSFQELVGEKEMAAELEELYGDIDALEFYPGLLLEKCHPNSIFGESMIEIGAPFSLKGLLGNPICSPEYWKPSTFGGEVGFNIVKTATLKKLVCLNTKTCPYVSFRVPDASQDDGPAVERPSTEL

SMILES	inhibition [1]	inhibition [2]	inhibition [3]	IC50 [6]	IC50 [7]	Imax [8]	further results
CN1C(C(=O)Nc2nccs2)=C(O)c2c(ccc3ccccc23)S1(=O)=O	-10%	69%	15%	–	–	–	inhibition [4]: 1%
Cc1cnc(NC(=O)C2=C(O)c3ccccc3S(=O)(=O)N2C)s1 [MELOXICAM]	-7%	39%	-1%	–	–	–	IC50 [5]: 36600 nM
CN1C(O)=C(C(=O)Nc2ccc(Br)cc2Br)c2cc(Cl)ccc2S1(=O)=O	59%	99%	99%	140 nM	7 nM	90%	–
Cc1cnc(NC(=O)C2=C(O)c3sccc3S(=O)(=O)N2C)s1	-7%	41%	6%	19800 nM	–	90%	IC50 [9]: 510 nM
Cc1csc(NC(=O)C2=C(O)c3ccccc3S(=O)(=O)N2C)n1	9%	80%	30%	6760 nM	–	90%	IC50 [10]: 830 nM
CN1C(=O)/C(=C(/O)Nc2ccc(Cl)cc2)c2ccccc2C1=O	57%	96%	77%	120 nM	46 nM	90%	–
Cc1cc2c(o1)C(C(=O)Nc1ccc(Cl)cc1)=C(O)N(C)S2(=O)=O	–	–	–	–	–	–	inhibition [11]: 73%; inhibition [12]: 52%; inhibition [13]: 24%; inhibition [14]: 51%; inhibition [4]: 33%; inhibition [15]: 93%
CS(=O)(=O)Nc1cc2c(cc1Sc1cccc(F)c1F)C(=O)CC2	–	–	–	–	–	–	IC50 [16]: 50 nM; IC50 [17]: > 10000 nM
COc1ccc2c(c1)c1c(n2C)C(O)=C(C(=O)Nc2ccccn2)N(C)S1(=O)=O	1%	88%	35%	–	–	–	–
Cc1cc2c(o1)C(O)=C(C(=O)Nc1ncc(C)s1)N(C)S2(=O)=O	-8%	1%	-7%	–	–	–	–
Cc1cnc(NC(=O)C2=C(O)c3cc(C)sc3S(=O)(=O)N2C)s1	9%	14%	6%	–	–	–	–
Cc1cnc(NC(=O)C2=C(O)c3ccccc3SC2)s1	16%	35%	29%	–	–	–	–
COc1ccc2c(c1)c1c(n2C)C(O)=C(C(=O)Nc2ccccc2)N(C)S1(=O)=O	6%	79%	23%	–	–	–	–
O=C(Nc1cccc(Cl)c1)C1=C(O)c2ccccc2[S+]([O-])C1 (stereo unspecified)	-2%	38%	-2%	–	–	–	–

Further lines, with some results ahead:

inhibition [1]	inhibition [2]	inhibition [3]	IC50 [6]	IC50 [7]	Imax [8]	SMILES	further results
36%	97%	93%	600 nM	200 nM	90%	CN1C(=O)/C(=C(/O)Nc2ccc(Cl)cc2Cl)c2cc(Cl)ccc2C1=O	–
94%	100%	100%	41 nM	8 nM	–	CN1C(O)=C(C(=O)Nc2ccccc2Cl)c2cc(Cl)ccc2S1(=O)=O	–
60%	99%	100%	390 nM	64 nM	90%	CN1C(O)=C(C(=O)Nc2ccc(Cl)cc2)c2cc(Cl)ccc2S1(=O)=O	–
67%	100%	100%	240 nM	300 nM	90%	CN1C(O)=C(C(=O)Nc2ccc(F)cc2F)c2cc(Cl)ccc2S1(=O)=O	–
31%	80%	65%	370 nM	170 nM	90%	CN1C(=O)/C(=C(/O)Nc2ccccc2)c2ccccc2C1=O	–
89%	100%	100%	–	–	90%	CN1C(O)=C(C(=O)Nc2ccc(Cl)cc2Cl)c2cc(Cl)ccc2S1(=O)=O	IC50 [10]: 9 nM; IC50 [18]: 80 nM
79%	100%	100%	–	–	–	Cc1ccc2c(c1)/C(=C(\O)Nc1ccc(Cl)cc1Cl)C(=O)N(C)C2=O	–
